Bioassay records from PubChem BioAssay.
HCV NS3 hel inh: inhibitors of HCV NS3 helicase, primary screen, biochemical, Cy5 molecular beacon fluorescence; inhibition, % at 10.9 µM; AID 1800, 2009; NS3 helicase DNA unwinding; Hepatitis C virus NS3 helicase; 0.56% of 290,000 active;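 active = inhibition above the mean of all tested compounds plus 3 SD, set per campaign, cut at about 35% in these data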;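 also: 0% = DMSO wells and 100% = thioflavine S control wells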
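test system = hepatitis C virus NS3 helicase domain fragment enzyme | reagent = annealed dual-labelled DNA beacon duplex, ATP-started | times = 1 h at 25 °C | detection = Cy5 fluorescence, 0 and 60 min reads | read-out basis = percent inhibition from t60/t0 fluorescence ratio | control set = DMSO and thioflavine S | replication = one well per compound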
ZTA DNA inh: blocks Epstein-Barr virus ZTA, an EBNA-1 counter-screen; 0.15% of 320,000 active; inhibition, % at 11 µM; ZTA-DNA binding, fluorescence polarization; P03206; in the data active = inhibition above about 33%
EBV gp42 block: Epstein-Barr virus gp42 inhibitors, primary screen, biochemical, uHTS, fluorescence polarization; 0.42% of 220,000 active; inhibition, % (tested at 21.74 µM); AID 1085, 2008; Glycoprotein 42 (Epstein-Barr virus (strain AG876)), Q1HVG2; Fluorescence polarization binding assay, mP read-out; in the data active = inhibition above about 50%
EBNA-1 inh: EBNA-1 DNA-binding inhibitors, primary screen, biochemical, fluorescence polarization | inhibition, % at 14.8 µM | 0.34% of 300,000 active; in the data active = inhibition above about 28%
GPR7 antag: GPR7 receptor antagonists, primary screen, cell-based, fluorescence, single concentration; GPR7-expressing cells, fluorescence antagonist assay; inhibition, % at 4.4 µM; Neuropeptides B/W receptor type 1 (Homo sapiens), P48145; 1.1% of 290,000 active; in the data active = inhibition above about 16%, passing the limit was not always enough;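 also: cells stimulated with the agonist NPW; 0% = agonist with vehicle and 100% = vehicle without agonist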
Target sequence (P48145 whole entry, looked up): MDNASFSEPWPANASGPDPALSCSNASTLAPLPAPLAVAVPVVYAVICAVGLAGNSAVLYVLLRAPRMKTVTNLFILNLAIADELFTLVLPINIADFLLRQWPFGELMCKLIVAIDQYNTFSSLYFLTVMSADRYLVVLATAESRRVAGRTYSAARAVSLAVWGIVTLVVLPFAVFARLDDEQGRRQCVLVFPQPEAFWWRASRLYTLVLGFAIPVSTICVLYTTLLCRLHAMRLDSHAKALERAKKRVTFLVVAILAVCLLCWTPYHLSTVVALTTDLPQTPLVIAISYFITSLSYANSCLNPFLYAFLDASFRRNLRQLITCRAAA
core dimer inh: inhibitors of HCV core protein dimerization, primary screen, biochemical, TR-FRET, high-throughput. TR-FRET GST/Flag-core106 dimerization, 1536-well. inhibition, % at 5 µM. 0.33% of 300,000 active;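 active = inhibition above the mean of all tested compounds plus 3 SD, set per screening campaign, cut at about 45% in these data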
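Assay system: Tagged HCV core106 pair (GST and Flag) | Buffer or medium: KF-containing HEPES buffer, pH 7.45, DTT, CHAPS, BSA | Also added: Eu donor and XL665 acceptor anti-tag antibodies | Dosing: One concentration, 5 µM, in 0.5% DMSO | Timing: 4 h at 22.5 °C | Technique: TR-FRET 671 and 617 nm emission | Repeats: Singlicate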
GPR7 antag cf: GPR7 receptor antagonists, confirmation, cell-based, fluorescence, single concentration. shares compounds with GPR7 antag. GPR7-expressing cells, calcium fluorescence antagonist mode. inhibition, % at 4.4 µM. 52% of 2,400 active; in the data active = inhibition above about 24%;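 also: stimulated with the GPR7 agonist NPW; 0% = agonist plus vehicle and 100% = vehicle alone without agonist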
MCHR1 antagonist: MCHR1 antagonists in cells, counter-screen for GPR7 antagonist project, cell-based, fluorescence, human | shares compounds with GPR7 antag | MCHR1-expressing cells, fluorescence antagonist assay | inhibition, % at 4.4 µM | 62% of 2,400 active; in the data active = inhibition above about 22%;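 also: 0% = vehicle with agonist and 100% = vehicle without agonist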
An asterisk follows results filed as active; / = no result shown. Only some compounds are listed: those with a hit (about 2.3% of all), similar ones and a draw of the others.

SMILES	HCV NS3 hel inh	ZTA DNA inh	EBV gp42 block	EBNA-1 inh	GPR7 antag	core dimer inh	GPR7 antag cf	MCHR1 antagonist
CCN(CC(=O)Nc1c(F)cccc1F)C(=O)CSCC(=O)Nc1cccc(C)c1	/	6	/	3	/	-1	/	/
CCCNC(=O)c1ccc(N2CCC3(CC2)CC(c2ccccc2)=NO3)c([N+](=O)[O-])c1	-5	6	/	-2	-2	10	/	/
Cc1ccc(S(=O)(=O)N(C)c2ccc(OCC(=O)Nc3cccc(-n4cnnn4)c3C)cc2)cc1	12	10	-22	8	22*	2	6	33*
N#Cc1ccc(CSc2nnc(Cc3cccs3)n2Cc2ccco2)cc1	10	-8	-5	-11	25*	45	28*	20
O=C(Cn1nc(-c2ccc3c(c2)OCCO3)ccc1=O)Nc1ccc(N2CCOCC2)cc1	-1	8	-25	0	0	-1	/	/
O=[N+]([O-])c1ccc(C(=S)N2CCN(c3ccc(F)cc3)CC2)cc1	-14	-6	-14	-34	40*	5	16	28*
CCOC(=O)c1[nH]c(CN2CCN(c3ccc(OC)cc3)CC2)c(C(=O)OCC)c1C	-30	-11	/	8	25*	-3	23	39*
CC1Cc2cc(S(=O)(=O)N3CCCC(C(=O)N4CCCCC4)C3)ccc2N1C(=O)C1CC1 (centres undefined)	-4	-13	/	-9	28*	1	20	24*
C=CCn1c(SCC(=O)NCC)nc2sc3c(c2c1=O)CCC3	2	-2	/	-9	-15	9	/	/
N=c1c2c(-c3ccccc3)c(-c3ccccc3)n(Cc3ccco3)c2ncn1Cc1ccco1	-70	1	-22	0	37*	13	79*	100*
CCCCc1cc(=O)oc2cc(C)cc(OC(C)C(=O)NCC3CCC(C(=O)O)CC3)c12 (centres undefined)	1	-18	/	-9	-8	-1	/	/
CCn1c(Cc2ccccc2)nnc1SCc1ccc([N+](=O)[O-])cc1	-1	4	9	-14	32*	2	14	-2
Cc1cc(O)c(C(C)C)cc1C1(c2cc(C(C)C)c(O)cc2C)OC(=O)c2ccccc21	-5	0	0	-6	28	12	17	14
COC(=O)c1cn(NC(=O)c2ccc(OC)c(OC)c2)c(=O)c2ccccc12	-5	1	-21	3	12	3	/	/
CCOc1cc(NC(=S)NC)c(OCC)cc1NC(=O)c1cccs1	7	-5	-10	-10	0	-3	/	/
CSc1ccc(/C=C(\C#N)C(=O)NC2CCCCC2C)cc1 (centres undefined)	-2	0	-15	-10	1	12	/	/
COc1ccc(CCNC(=O)c2ccc3c(c2)N(Cc2ccc(F)cc2)CCS3)cc1OC	-32	-3	/	-5	29*	8	31*	50*
Cc1cc(Cl)ccc1NC(=O)CSc1nnc(Cc2cccs2)n1Cc1ccco1	8	-3	6	-4	23*	19	38*	34*
Clc1ccc(C(c2nnnn2CCc2ccccc2)N2CCSCC2)cc1 (centres undefined)	-3	11	-10	-6	28*	10	31*	41*
COc1ccc(-c2csc3nc(C(C)(C)C)oc(=O)c23)cc1OC	2	-18	3	-2	2	-5	/	/
CCc1ccc(Nc2nnc(SCn3nnc4ccccc4c3=O)s2)cc1	3	3	2	-15	-7	19	/	/
CC1(C)CC(=O)C(C=NCCCO)=C(O)C1	-4	-4	-25	3	27*	1	8	-3
Clc1ccc(CSCCc2ccncc2)cc1	0	-3	-5	-2	23*	-1	9	26*
